Measured values gathered from unrelated publications.
Lines come from different studies, so protocols differ.
Target: Mitogen-activated protein kinase 8 (MAPK8, Homo sapiens, UniProt P45983)

`c1cnn2ncc(-c3ccnc(N4CCC45COC5)n3)c2c1` has a remaining binding of 26% (binding, competition with immobilised ligand; 1 µM).
`Cc1cnc(Nc2ccc(C(=O)N3CCC(N4CCCC4)CC3)cc2)nc1-c1cc2ccccc2s1` has a remaining binding of 4.5% (binding, competition with immobilised ligand; 1 µM).
With `F[C@@H]1CCN(c2nccc(-c3cnn4ncccc34)n2)C1` the remaining binding was 89% (binding; 1 µM).
`COC(=O)Nc1nc2ccc(C(=O)c3ccccc3)cc2[nH]1` has a remaining binding of 14% (cell-free assay, competition with immobilised ligand; 10 µM).
The remaining binding of `O=C(NCC1CCOCC1)c1n[nH]cc1NC(=O)c1c(F)cccc1F` is reported as 16% (binding, competition with immobilised ligand; 1 µM).
The remaining binding of `O=C(c1ccc(Nc2ncc(Cl)c(-c3cc4ccccc4s3)n2)cc1)N1CCC(N2CCCC2)CC1` is reported as 3% (binding, competition with immobilised ligand; 1 µM).
With `Cc1cnn2ncc(-c3ccnc(N(C)C)n3)c2c1` the remaining binding was 67% (binding; 1 µM).
The remaining binding of `c1cncc(-c2cccc(Nc3nccc(NC4CCCCC4)n3)c2)c1` is reported as 24% (binding, competition with immobilised ligand; 10 µM).
For `Nc1c(C(=O)NCc2ccc(C(=O)NCCCC3CCCCC3)cc2)cnn1-c1ccccc1`, the remaining binding was 100% (cell-free assay, competition with immobilised ligand; 0.1 µM).
`C[C@@H]1CN(c2ccc3ncc(-c4ccc5[nH]nc(C6CC6)c5c4)n3n2)C[C@H](C)O1` has a remaining binding of 54% (binding, competition with immobilised ligand; 0.5 µM).
For `COc1cnc(Nc2cccc(S(N)(=O)=O)c2)nc1N1CCN(c2ccccc2)CC1`, the remaining binding was 87% (binding, competition with immobilised ligand; 1 µM).
The remaining binding of `N[C@@H]1CCN(c2nccc(-c3cnn4ncccc34)n2)C1` is reported as 27% (binding; 1 µM).
The remaining binding of `Cc1c[nH]c2nccc(Oc3c(F)cc(Nc4cc(Cl)nc(N)n4)cc3F)c12` is reported as 80% (cell-free assay, competition with immobilised ligand; 0.1 µM).
`CN(C)c1nccc(-c2cnc3ncccn23)n1` gave a remaining binding of 59% (binding, competition with immobilised ligand; 1 µM).
With `C[C@H](c1ccc(F)cc1)N(Cc1cccc(C(=O)O)c1)C(=O)c1cnc2ccccc2c1` the remaining binding was 100% (cell-free assay, competition with immobilised ligand; 1 µM).
With `CC1CCCN1c1nccc(-c2cnn3ncccc23)n1` (stereo not drawn) the remaining binding was 94% (binding, competition with immobilised ligand; 1 µM).
`O=C(O)c1cc(-c2ccc(C3CCNCC3)cc2)c2ccc(-c3ccc(C(F)(F)F)cc3)cc2c1` has a remaining binding of 100% (cell-free assay, competition with immobilised ligand; 1 µM).
`COc1ncc2cc3ccccc3nc2c1C#N` gave a remaining binding of 100% (cell-free assay, competition with immobilised ligand; 5 µM).
`Cn1nc(C(=O)NCc2ccc(C(=O)O)cc2)cc1-c1ccc2[nH]ccc2c1` gave a remaining binding of 88% (cell-free assay, competition with immobilised ligand; 0.1 µM).
`C[C@H]1CCN(c2nccc(-c3cnn4ncccc34)n2)C1` gave a remaining binding of 34% (binding, competition with immobilised ligand; 1 µM).
`CCC(=O)N[C@@H]1CC[C@H](C(=O)N(C)c2ccc(-c3nc4ccccc4o3)cc2)C1` gave a remaining binding of 53% (cell-free assay, competition with immobilised ligand; 1 µM).
`O=C(c1ccc(Nc2nccc(-c3cc4ccccc4s3)n2)cc1)N1CCC(N2CCCC2)CC1` gave a remaining binding of 2.4% (binding, competition with immobilised ligand; 1 µM).
`CC(=O)N1CCC(c2ccc(C(=O)NC(=N)N)cc2C(F)(F)F)CC1` gave a remaining binding of 73% (cell-free assay, competition with immobilised ligand; 1 µM).
For `CCN1CCN(Cc2ccc(C(=O)Nc3ccc(C)c(Oc4ccc5c(c4)CC(=O)N5)c3)cc2C(F)(F)F)CC1`, the remaining binding was 82% (binding, competition with immobilised ligand; 1 µM).
